These results are taken from ChEMBL document CHEMBL3734704, “Synthesis and Biological Evaluation of Novel Bouchardatine Derivatives as Potential Adipogenesis/Lipogenesis Inhibitors for Antiobesity Treatment” (J Med Chem, 2015).

The subject of one data set is HepG2. Briefly: Decrease in cholesterol level in human HepG2 cells at 1 uM after 24 hrs by […] assay in presence of 0.5 mM oleic acid sodium. The format is functional. The procedure, abridged: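 HepG-2 cells seeded, then after 24 h exposed to 0.5 mM oleic acid sodium plus compound (1 µM; dose series up to 10 µM) for 24 h, DMSO vehicle. Cells lysed in 0.2% Triton X-100 for 1 h, sonicated, centrifuged. Triglyceride measured by GPO-POD kit and cholesterol by kit, both normalized to BCA protein; n = 3.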

A short description of data set [1]: Decrease in triglyceride level in mouse 3T3L1 cells during all developmental stages at 0.5 uM for 9 days. It is filed as functional, cell-based. As to conditions: 3T3-L1. The procedure, abridged: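 During 3T3-L1 differentiation with compound present (0.5 µM, or 5 µM for one compound), cells were collected and counted every day and triglyceride content was measured by TG assay.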

Data set [2] can be described thus: Decrease in triglyceride level in mouse 3T3L1 preadipocytes compound treated for 6 days measured on day 6 by oil red O staining based microscopic analysis. It is filed as functional, cell-based. The procedure, abridged:
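3T3-L1 preadipocytes, 2 days post-confluent, treated at 0.01-10.0 µM for 6 days of differentiation, with compound added Day 0 and renewed Day 3. On Day 6, TG measured by TG assay (per protein) and confirmed by Oil Red O staining; n = 3.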

The nature of data set [3]: Decrease in triglyceride level in mouse 3T3L1 cells at 1 uM measured during 3 to 6 days by oil red O staining based microscopic analysis. It is filed as functional, cell-based. The settings on record: 3T3-L1. In short, it runs like this: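 3T3-L1 cells given 1 µM compound during day 0-3, 0-6, 0-9, 3-6, 3-9 or 6-9 of differentiation. On Day 9, intracellular lipid measured by TG assay (Triton lysate, GPO-POD kit, per protein) and by Oil Red O staining with microscopy; n = 3.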

The nature of data set [4]: Cell cycle arrest in mouse 3T3L1 cells assessed as number of cells at S phase at 3 uM after 24 hrs by flow cytometry (reference value: 18.1%). It is filed as functional, cell-based. As to conditions: 3T3-L1.
A short description of data set [5]: Cell cycle arrest in mouse 3T3L1 cells assessed as number of cells at G2/M phase at 0.3 uM after 24 hrs by flow cytometry (reference value: 37.2%). The settings on record: 3T3-L1. It is filed as functional, cell-based.
In data set [6] the test system is 3T3-L1. Briefly: Induction of apoptosis in mouse 3T3L1 cells assessed as viable cells at 3 uM after 24 hrs by annexin-V-FITC and PI staining based flow cytometry (reference value: 98.95%). The format is functional. The settings on record: 3T3-L1, 24 h, read-out: Activity.
In data set [7] the test system is 3T3-L1. Briefly: Induction of apoptosis in mouse 3T3L1 cells assessed as early apoptotic cells at 3 uM after 24 hrs by annexin-V-FITC and PI staining based flow cytometry (reference value: 0.56%). The format is functional.
The subject of data set [8] is 3T3-L1. Briefly: Induction of apoptosis in mouse 3T3L1 cells assessed as early apoptotic cells at 0.3 uM after 24 hrs by annexin-V-FITC and PI staining based flow cytometry (reference value: 0.56%). It is filed as functional.
Data set [9] has as its system 3T3-L1. Briefly: Induction of apoptosis in mouse 3T3L1 cells assessed as late apoptotic cells at 1 uM after 24 hrs by annexin-V-FITC and PI staining based flow cytometry (reference value: 0.03%). The format is functional.
Data set [10] can be described thus: Downregulation of SREBP-1c mRNA level in mouse 3T3L1 cells at 0.3 to 3 uM after 24 hrs by RT-PCR analysis. It is filed as functional, cell-based. The settings on record: 3T3-L1. In short, it runs like this: (§1)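 3T3-L1 preadipocytes in adipogenic cocktail with compound (0.3-3.0 µM; 3 µM for the 2 h and 24 h time course). Total RNA extracted, cDNA made from 1 µg RNA with oligo primer, then PCR: 95 °C 10 min, 35 cycles of 95 °C 30 s, annealing 45 s, 72 °C 1 min, final 72 °C 10 min. Normalized to actin; n = 3.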

Data set [11] is described as follows: Downregulation of C/EBP alpha level in mouse 3T3L1 cells at 0.3 to 3 uM after 3 days by western blot analysis. It is filed as functional, cell-based. The settings on record: 3T3-L1. In short, it runs like this:
(§2)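 3T3-L1 preadipocytes incubated in adipogenic cocktail with or without compound (0.3, 1.0, 3.0 µM) for the stated periods. Protein levels measured by Western blot (RIPA lysis, PVDF, BSA block, primary 16 h at 4 °C, HRP secondary), normalized to GAPDH/Tubulin and expressed relative to controls; n = 3.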

Data set [12] in a line: Downregulation of PPAR-gamma level in mouse 3T3L1 cells at 0.3 to 3 uM after 3 days by western blot analysis. As to conditions: 3T3-L1. The format is functional, cell-based. The procedure, abridged:
as §2

Data set [13] in a line: Downregulation of SREBP-1c level in mouse 3T3L1 cells at 0.3 to 3 uM after 3 days by western blot analysis. It is filed as functional, cell-based. As to conditions: 3T3-L1. The procedure, abridged:
as §2

Data set [14] can be described thus: Downregulation of FAS level in mouse 3T3L1 cells after 6 days by western blot analysis. It is filed as functional, cell-based. As to conditions: 3T3-L1. The procedure, abridged:
as §2

The target of data set [15] is T1, Serine/threonine-protein kinase STK11 (Mus musculus) (UniProt Q9WTK7).
T1 sequence (whole entry): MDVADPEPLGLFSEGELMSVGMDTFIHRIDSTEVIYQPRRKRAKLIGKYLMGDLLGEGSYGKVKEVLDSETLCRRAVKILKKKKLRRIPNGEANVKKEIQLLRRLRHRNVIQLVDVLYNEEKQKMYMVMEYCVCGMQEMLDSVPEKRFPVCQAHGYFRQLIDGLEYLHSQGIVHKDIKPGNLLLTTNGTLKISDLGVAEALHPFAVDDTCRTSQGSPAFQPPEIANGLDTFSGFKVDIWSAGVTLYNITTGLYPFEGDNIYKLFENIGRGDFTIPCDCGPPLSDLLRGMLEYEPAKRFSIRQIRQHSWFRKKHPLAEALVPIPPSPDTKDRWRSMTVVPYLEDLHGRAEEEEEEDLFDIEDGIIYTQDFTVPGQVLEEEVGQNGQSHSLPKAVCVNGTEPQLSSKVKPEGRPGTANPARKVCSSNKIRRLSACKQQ
Briefly: Activation of LKB1-mediated AMPK in mouse 3T3L1 cells assessed as increase in phophorylated AMPK alpha at Thr 172 residue level at 3 uM after 10 mins by western blot analysis. The format is cell-based. As to conditions: 3T3-L1. In short, it runs like this:
(§3)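 3T3-L1 preadipocytes held in adipogenic cocktail with or without compound at 3 µM, time course (10 min, 2 h, 24 h) during differentiation. Lysis in RIPA with protease/phosphatase inhibitors, SDS-PAGE, PVDF, BSA block, primary antibody 16 h at 4 °C, HRP secondary. Bands normalized to GAPDH, with the 10 min DMSO group set as 100%; n = 3.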

Data set [16] is described as follows: Downregulation of PPAR-gamma mRNA level in mouse 3T3L1 cells at 3 uM after 24 hrs by RT-PCR analysis. The format is functional, cell-based. The settings on record: 3T3-L1. The procedure, abridged:
as §1

Data set [17] in a line: Downregulation of SREBP-1c mRNA level in mouse 3T3L1 cells at 3 uM after 24 hrs by RT-PCR analysis. The format is functional, cell-based. The settings on record: 3T3-L1. The procedure, abridged: as §1
Data set [18] in a line: Downregulation of C/EBP delta mRNA level in mouse 3T3L1 cells at 3 uM after 2 and 24 hrs by RT-PCR analysis. The settings on record: 3T3-L1. It is filed as functional, cell-based. In short, it runs like this: as §1
Data set [19] concerns the target T1, Serine/threonine-protein kinase STK11 (Mus musculus). Put plainly: Activation of LKB1-mediated ACC in mouse 3T3L1 cells assessed as increase in phophorylated ACC level at 3 uM by western blot analysis. As to conditions: 3T3-L1, TDE = time-dependent effect. The format is cell-based. In short, it runs like this: as §3
A short description of data set [20]: Cytotoxicity against mouse 3T3L1 cells preadipocytes assessed as cell viability at 1 to 10 uM for 24, 48 and 72 hrs by LDH release assay relative to control. The settings on record: 3T3-L1 preadipocyte cells.

Calls of active or inactive are those of the source. The rule behind the calls is not given here.

Consider `O=Cc1c(-c2nc(NCCN3CCCC3)c3ccccc3n2)[nH]c2ccccc12`, for which, in the data set on HepG2, the “inhibition (INH)” value is on record as less than 10%. In addition, the inhibition entry in data set [1], in data set [10], in data set [11], in data set [12], in data set [13] and in [16] was “Active” throughout. Further, the inhibition result in data set [17] and in [18] was “Active” in each case. The inhibition entry was “Dose-dependent effect” in data set [2] (3T3-L1), 80% in [3] and “Dose-dependent effect” in data set [14]. In data set [2] (3t3-l1), this compound showed an EC50 of 17 nM. In addition, the Activity in data set [4] is 3.3%; in data set [5], 40.2%; with 3T3-L1 [7], 0.39%; with 3T3-L1 [8], 1.58%; in the data set with 3T3-L1 [9], 0.25%; in [19] it was “tde”. The viability at 3 µM in the data set with 3T3-L1 [6] was 97.7%. Moreover, the outcome in [15] was Active. Further, the viability at 72 h, 10 µM in data set [20] worked out at 83%.
